{"data": "Results gathered from unrelated publications", "target": "Prostaglandin G/H synthase 2 (PTGS2, Homo sapiens, UniProt P35354)", "effect on": "enzyme activity", "mode": "inhibitor", "One construct used (P35354 18-604)": "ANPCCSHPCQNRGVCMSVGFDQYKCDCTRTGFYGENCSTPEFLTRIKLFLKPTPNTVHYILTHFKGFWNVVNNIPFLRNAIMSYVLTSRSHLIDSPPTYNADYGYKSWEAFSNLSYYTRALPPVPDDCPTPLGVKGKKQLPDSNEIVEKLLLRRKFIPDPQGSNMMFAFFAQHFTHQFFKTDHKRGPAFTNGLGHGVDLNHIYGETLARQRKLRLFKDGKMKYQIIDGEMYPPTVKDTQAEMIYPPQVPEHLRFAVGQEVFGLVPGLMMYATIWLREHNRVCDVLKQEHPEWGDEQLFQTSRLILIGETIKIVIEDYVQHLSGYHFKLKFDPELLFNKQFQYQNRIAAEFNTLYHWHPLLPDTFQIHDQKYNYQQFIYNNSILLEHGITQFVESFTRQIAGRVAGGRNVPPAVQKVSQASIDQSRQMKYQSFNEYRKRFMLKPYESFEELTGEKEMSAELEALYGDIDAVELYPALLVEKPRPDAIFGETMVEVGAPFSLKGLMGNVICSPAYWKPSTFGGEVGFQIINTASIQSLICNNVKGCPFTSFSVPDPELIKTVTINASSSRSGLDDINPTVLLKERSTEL"}
{"SMILES": "CCn1c(-c2nc3cc(C(=O)N4CCC[C@@H](N)C4)cc(OC)c3n2C)cc2cccnc21", "IC50": "> 100000 nM"}
{"SMILES": "CC1=NN(c2cccc(Cl)c2)C(=O)/C1=C\\c1cn(-c2nc(N3CCCC3)nc(N3CCOCC3)n2)c2ccccc12", "IC50": "1000 nM"}
{"SMILES": "O=C(O)c1ccc(O)cc1", "technique": "absorbance", "IC50": "19500 nM"}
{"SMILES": "Cc1cccc2nc(-c3ccc(S(C)(=O)=O)cc3)c(Nc3ccc(F)cc3)n12", "IC50": "80 nM"}
{"SMILES": "CC1=NN(c2cccc(Cl)c2)C(=O)/C1=C\\c1cn(-c2nc(N3CCOCC3)nc(N3CCOCC3)n2)c2ccccc12", "IC50": "20 nM"}
{"SMILES": "CS(=O)(=O)c1ccc(-n2cc(/C=N/N=c3\\[nH]c(-c4ccc([N+](=O)[O-])cc4)cs3)c(-c3ccc(Br)cc3)n2)cc1", "IC50": "11500 nM"}
{"SMILES": "CS(=O)(=O)c1ccc(-c2nc3ccccn3c2Nc2ccc(F)cc2)cc1", "IC50": "100 nM"}
{"SMILES": "O=Cc1cn(-c2nc(N3CCOCC3)nc(N3CCOCC3)n2)c2ccccc12", "IC50": "30 nM"}
{"SMILES": "CCOC(=O)c1cc(O)c(O)c(O)c1", "IC50": "13400 nM"}
{"SMILES": "O=C1Nc2ccccc2/C1=C/c1cn(-c2nc(N3CCCCC3)nc(N3CCOCC3)n2)c2ccccc12", "IC50": "80 nM"}
{"SMILES": "Cc1ccn2c(Nc3ccc(F)cc3)c(-c3ccc(S(C)(=O)=O)cc3)nc2c1", "IC50": "80 nM"}
{"SMILES": "O=C1/C(=C\\c2cn(-c3nc(N4CCCC4)nc(N4CCOCC4)n3)c3ccccc23)c2ccccc2N1c1c(Cl)cccc1Cl", "IC50": "4000 nM"}
{"SMILES": "Cc1cccc2nc(-c3ccc(S(C)(=O)=O)cc3)c(Nc3ccc(Cl)cc3)n12", "IC50": "80 nM"}
{"SMILES": "CC(=O)c1cccc(/N=N/c2cc(/C=C/C(=O)O)ccc2O)c1", "IC50": "> 100000 nM"}
{"SMILES": "CS(=O)(=O)c1ccc(-n2cc(C=N/N=c3\\[nH]c(-c4ccc(Br)cc4)cs3)c(-c3ccc([N+](=O)[O-])cc3)n2)cc1", "IC50": "27800 nM"}
{"SMILES": "CC(=O)c1cccc(N=Nc2c(C(=O)O)cc(O)c(O)c2O)c1", "IC50": "5510 nM"}
{"SMILES": "COc1ccc(Nc2c(-c3ccc(S(C)(=O)=O)cc3)nc3ccccn23)cc1", "IC50": "390 nM"}
{"SMILES": "O=C1Nc2ccccc2/C1=C/c1cn(-c2nc(N3CCOCC3)nc(N3CCOCC3)n2)c2ccccc12", "IC50": "1000 nM"}
{"SMILES": "Cc1ccc(-c2nc3ccccc3s2)c(-c2ccc(S(C)(=O)=O)cc2)c1", "technique": "absorbance", "IC50": "230 nM"}
{"SMILES": "COc1ccc(Nc2c(-c3ccc(S(C)(=O)=O)cc3)nc3cccc(C)n23)cc1", "IC50": "90 nM"}
{"SMILES": "CS(=O)(=O)c1ccc(-c2ncc(Cl)cc2-c2nc3ccccc3s2)cc1", "technique": "absorbance", "IC50": "230 nM"}
{"SMILES": "O=C1/C(=C\\c2cn(-c3nc(N4CCOCC4)nc(N4CCOCC4)n3)c3ccccc23)c2ccccc2N1c1c(Cl)cccc1Cl", "IC50": "400 nM"}
{"SMILES": "COc1cc([C@H]2OC[C@H]3[C@@H]2CO[C@@H]3c2cc(OC)c(O)c(OC)c2)cc(OC)c1O", "technique": "absorbance", "IC50": "2490 nM"}
{"SMILES": "Cc1ccc(-c2nn(-c3ccc(S(C)(=O)=O)cc3)cc2/C=N\\N=c2/[nH]c(-c3ccc([N+](=O)[O-])cc3)cs2)cc1", "IC50": "11300 nM"}
{"SMILES": "Cc1ccn2c(Nc3ccc(Cl)cc3)c(-c3ccc(S(C)(=O)=O)cc3)nc2c1", "IC50": "80 nM"}
{"SMILES": "CC(C)Cc1ccc(-c2nn(-c3ccc(S(C)(=O)=O)cc3)cc2/C=N/N=c2\\[nH]c(-c3ccc([N+](=O)[O-])cc3)cs2)cc1", "IC50": "817 nM"}
{"SMILES": "CC(=O)c1ccc(N=Nc2c(C(=O)O)cc(O)c(O)c2O)cc1", "IC50": "6110 nM"}
{"SMILES": "CS(=O)(=O)c1ccc(-c2ncccc2-c2nc3ccccc3s2)cc1", "technique": "absorbance", "IC50": "860 nM"}
{"SMILES": "Cc1cccn2c(Nc3ccc(F)cc3)c(-c3ccc(S(C)(=O)=O)cc3)nc12", "IC50": "70 nM"}
{"SMILES": "COc1ccc(-c2cc(=O)c3c(O)cc(O[C@@H]4O[C@H](CO)[C@@H](O)[C@H](O)[C@H]4O)cc3o2)cc1O", "technique": "absorbance", "IC50": "973 nM"}
{"SMILES": "O=Cc1cn(-c2nc(N3CCCC3)nc(N3CCOCC3)n2)c2ccccc12", "IC50": "2000 nM"}
{"SMILES": "COc1ccc(-c2nn(-c3ccc(S(C)(=O)=O)cc3)cc2/C=N/N=c2\\[nH]c(-c3ccc(Br)cc3)cs2)cc1", "IC50": "18600 nM"}
